Assays:
Format in all cases: functional
[1] = test system: MCF7; assay: Cytotoxicity against human MCF7 cells after 2 days by sulforhodamine B assay; conditions: MCF7, 48 h
Method in brief: (§1)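 NCI60 multi-dose screen, 59 human tumour lines available. Cells exposed to compound across a 5-log mol/L concentration range for 2 days, then fixed and stained with sulphorhodamine B, optical density read. Growth inhibition calculated against time-zero control and untreated cells. GI50 derived from the dose series, average of two replicates.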

[2] = test system: BT-549; assay: Cytotoxicity against human BT549 cells after 2 days by sulforhodamine B assay; conditions: BT-549, 48 h; method in brief: as §1
[3] = test system: NCI-H23; assay: Cytotoxicity against human NCI-H23 cells after 2 days by sulforhodamine B assay; conditions: NCI-H23, 48 h; method in brief: as §1
[4] = test system: NCI-H460; assay: Cytotoxicity against human NCI-H460 cells after 2 days by sulforhodamine B assay; conditions: NCI-H460, 48 h; method in brief: as §1
[5] = test system: SF-268; assay: Cytotoxicity against human SF268 cells after 2 days by sulforhodamine B assay; conditions: SF-268, 48 h; method in brief: as §1
[6] = test system: MDA-MB-231; assay: Cytotoxicity against human MDA-MB-231 cells after 2 days by sulforhodamine B assay; conditions: MDA-MB-231, 48 h; method in brief: as §1
[7] = test system: PC-3; assay: Cytotoxicity against human PC3 cells after 2 days by sulforhodamine B assay; conditions: PC-3, 48 h; method in brief: as §1
[8] = test system: UACC-62; assay: Cytotoxicity against human UACC62 cells after 2 days by sulforhodamine B assay; conditions: UACC-62, 48 h
Method in brief: (§2)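 NCI DTP NCI60 multi-dose screen (59 human tumour lines available). Cells exposed to compound over a 5-log mol/L concentration range for 2 days, then fixed and stained with sulphorhodamine B, with optical density read. Growth inhibition calculated relative to time-zero cells and untreated cells, giving GI50 (half-maximal growth inhibition concentration). Average of two replicates.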

[9] = Cytotoxicity against human NCI-ADR-RES cells after 2 days by sulforhodamine B assay; conditions: 48 h; method in brief: as §1
[10] = test system: MDA-MB-468; assay: Cytotoxicity against human MDA-MB-468 cells after 2 days by sulforhodamine B assay; conditions: MDA-MB-468, 48 h; method in brief: as §1
[11] = test system: OVCAR-8; assay: Cytotoxicity against human OVCAR8 cells after 2 days by sulforhodamine B assay; conditions: OVCAR-8, 48 h; method in brief: as §1
[12] = test system: NCI-H322M; assay: Cytotoxicity against human NCI-H322M cells after 2 days by sulforhodamine B assay; conditions: 48 h; method in brief: as §1
[13] = test system: SK-MEL-2; assay: Cytotoxicity against human SK-MEL-2 cells after 2 days by sulforhodamine B assay; conditions: SK-MEL-2, 48 h; method in brief: as §1
[14] = test system: SK-MEL-5; assay: Cytotoxicity against human SK-MEL-5 cells after 2 days by sulforhodamine B assay; conditions: SK-MEL-5, 48 h; method in brief: as §1
[15] = test system: HT-29; assay: Cytotoxicity against human HT-29 cells after 2 days by sulforhodamine B assay; conditions: HT-29, 48 h; method in brief: as §1
[16] = test system: HOP-62; assay: Cytotoxicity against human HOP62 cells after 2 days by sulforhodamine B assay; conditions: HOP-62, 48 h; method in brief: as §1
[17] = test system: 786-0; assay: Cytotoxicity against human 786-0 cells after 2 days by sulforhodamine B assay; conditions: 786-0, 48 h; method in brief: as §1
[18] = test system: HCT-116; assay: Cytotoxicity against human HCT116 cells after 2 days by sulforhodamine B assay; conditions: HCT-116, 48 h; method in brief: as §1
[19] = test system: HCC 2998; assay: Cytotoxicity against human HCC2998 cells after 2 days by sulforhodamine B assay; conditions: HCC 2998, 48 h; method in brief: as §1
[20] = test system: TK-10; assay: Cytotoxicity against human TK10 cells after 2 days by sulforhodamine B assay; conditions: TK-10, 48 h; method in brief: as §2
[21] = test system: HCT-15; assay: Cytotoxicity against human HCT15 cells after 2 days by sulforhodamine B assay; conditions: HCT-15, 48 h; method in brief: as §1
[22] = test system: UO-31; assay: Cytotoxicity against human UO31 cells after 2 days by sulforhodamine B assay; conditions: UO-31, 48 h; method in brief: as §2
[23] = test system: U-251; assay: Cytotoxicity against human U251 cells after 2 days by sulforhodamine B assay; conditions: U-251, 48 h; method in brief: as §2
[24] = test system: A498; assay: Cytotoxicity against human A498 cells after 2 days by sulforhodamine B assay; conditions: A498, 48 h; method in brief: as §1
[25] = test system: RXF 393; assay: Cytotoxicity against human RXF393 cells after 2 days by sulforhodamine B assay; conditions: RXF 393, 48 h; method in brief: as §1
[26] = test system: SW-620; assay: Cytotoxicity against human SW620 cells after 2 days by sulforhodamine B assay; conditions: SW-620, 48 h; method in brief: as §2
[27] = Cytotoxicity against human Hs578T cells after 2 days by sulforhodamine B assay; conditions: Hs-578T, 48 h; method in brief: as §1
[28] = test system: SR; assay: Cytotoxicity against human SR cells after 2 days by sulforhodamine B assay; conditions: 48 h; method in brief: as §2
[29] = test system: NCI-H226; assay: Cytotoxicity against human NCI-H226 cells after 2 days by sulforhodamine B assay; conditions: NCI-H226, 48 h; method in brief: as §1
[30] = test system: Malme-3M; assay: Cytotoxicity against human MALME-3M cells after 2 days by sulforhodamine B assay; conditions: 48 h; method in brief: as §1
[31] = test system: SF-539; assay: Cytotoxicity against human SF539 cells after 2 days by sulforhodamine B assay; conditions: SF-539, 48 h; method in brief: as §1
[32] = read-out: LC50 (the source's name)

## CCC(=C(c1ccc(OCCN(C)C)cc1)c1ccc(OC(=O)CCCCC(=O)C2=C(C)/C(=C/c3[nH]c(-c4ccc[nH]4)cc3OC)N=C2C)cc1)c1ccccc1
[1]
  GI50: 0.05 µM
  LC50 (concentration giving 50% net cell kill): 4.68 µM
  TGI: 1.2 µM
[2]
  GI50: 3.55 µM
  LC50 (concentration killing 50% of cells present at time zero): 41.7 µM
  TGI: 17 µM
[3]
  GI50: 12.6 µM
  LC50 (concentration killing 50% of cells): 69.2 µM
  TGI: 29.5 µM
[4]
  GI50: 3.98 µM
  LC50: 53.7 µM
  TGI: 15.5 µM
[5]
  GI50: 7.76 µM
  LC50 (concentration killing 50% of cells): > 100 µM
  TGI: 30.2 µM
[6]
  GI50: 2 µM
  LC50: 33.9 µM
  TGI: 11.5 µM
[7]
  GI50: 4.57 µM
  LC50 (concentration killing 50% of cells): 58.9 µM
  TGI: 20.4 µM
[8]
  GI50: 4.9 µM
  TGI: 17.8 µM
[8]; [32]
  CC50: 45.7 µM
[9]
  GI50: 12.6 µM
  TGI: 46.8 µM
[9]; [32]
  CC50: > 100 µM
[10]
  GI50: 2.45 µM
  LC50: 41.7 µM
  TGI: 14.8 µM
[11]
  GI50: 6.61 µM
  LC50: 47.9 µM
  TGI: 19.9 µM
[12]
  GI50: 13.5 µM
  LC50 (concentration killing 50% of cells): 69.2 µM
  TGI: 30.9 µM
[13]
  GI50: 16.6 µM
  LC50: 67.6 µM
  TGI: 33.1 µM
[14]
  GI50: 1.62 µM
  LC50 (concentration killing 50% of cells): 6.03 µM
  TGI: 3.09 µM
[15]
  GI50: 3.02 µM
  LC50: 74.1 µM
  TGI: 14.8 µM
[16]
  GI50: 12.3 µM
  TGI: 24.5 µM
[16]; [32]
  CC50: 50.1 µM
[17]
  GI50: 4.79 µM
  LC50 (concentration killing 50% of cells): 52.5 µM
  TGI: 19 µM
[18]
  GI50: 3.55 µM
  LC50 (concentration killing 50% of cells vs time zero): 37.1 µM
  TGI: 13.8 µM
[19]
  GI50: 13.2 µM
  LC50 (50% lethal concentration): 53.7 µM
  TGI: 26.9 µM
[20]
  GI50: 12.9 µM
  LC50: 50.1 µM
  TGI: 25.1 µM
[21]
  GI50: 4.47 µM
  LC50: > 100 µM
  TGI: 28.8 µM
[22]
  GI50: 2.82 µM
  LC50: 87.1 µM
  TGI: 21.4 µM
[23]
  GI50: 7.76 µM
  LC50: > 100 µM
  TGI: 30.2 µM
[24]
  GI50: 12.9 µM
  LC50: 53.7 µM
  TGI: 26.3 µM
[25]
  GI50: 3.89 µM
  LC50 (concentration killing 50% of cells): 44.7 µM
  TGI: 17.8 µM
[26]
  GI50: 3.16 µM
  LC50 (concentration killing 50% of cells): 34.7 µM
  TGI: 11.5 µM
[27]
  GI50: 5.01 µM
  TGI: 47.9 µM
[27]; [32]
  CC50: > 100 µM
[28]
  GI50: 3.02 µM
  LC50 (concentration giving 50% net cell kill): > 100 µM
  TGI: 20.9 µM
[29]
  GI50: 14.1 µM
  LC50: 83.2 µM
  TGI: 34.7 µM
[30]
  GI50: 9.33 µM
  LC50: > 100 µM
  TGI: 34.7 µM
[31]
  GI50: 12.9 µM
  LC50: 58.9 µM
  TGI: 27.5 µM

From ChEMBL document CHEMBL2417509, “Synthesis and biological evaluation of prodigiosene conjugates of porphyrin, estrone and 4-hydroxytamoxifen” (2013)
